Measurements from ChEMBL document CHEMBL1914298, “Synthesis and inhibition study of monoamine oxidase, indoleamine 2,3-dioxygenase and tryptophan 2,3-dioxygenase by 3,8-substituted 5H-indeno[1,2-c]pyridazin-5-one derivatives” (Eur J Med Chem, 2011).
Active and inactive are the calls of the source. The calls are words filed in the database; no cut-off is given here.

Legend:
[1] = biological target: T1, MAO-A (amine oxidase [flavin-containing] A) (Homo sapiens, UniProt P21397); assay: (§1) Inhibition of human recombinant MAOA expressed in baculovirus-infected BTI insect cells at 10 uM after 1 hr by MAO-GLO two-step bioluminescence assay
T1 sequence (P21397 whole entry): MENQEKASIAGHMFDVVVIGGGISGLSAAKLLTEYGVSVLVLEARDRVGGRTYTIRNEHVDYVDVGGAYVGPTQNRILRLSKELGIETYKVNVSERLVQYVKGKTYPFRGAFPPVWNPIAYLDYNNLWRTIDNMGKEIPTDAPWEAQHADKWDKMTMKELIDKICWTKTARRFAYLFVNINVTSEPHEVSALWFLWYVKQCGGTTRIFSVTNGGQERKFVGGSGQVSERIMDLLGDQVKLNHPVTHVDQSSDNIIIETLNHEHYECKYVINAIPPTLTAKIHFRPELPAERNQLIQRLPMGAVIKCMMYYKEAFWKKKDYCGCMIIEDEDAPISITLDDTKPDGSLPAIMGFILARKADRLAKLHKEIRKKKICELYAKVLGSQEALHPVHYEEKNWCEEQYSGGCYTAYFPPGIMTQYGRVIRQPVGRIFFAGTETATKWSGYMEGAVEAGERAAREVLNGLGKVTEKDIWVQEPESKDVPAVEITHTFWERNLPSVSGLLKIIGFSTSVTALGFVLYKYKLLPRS
In short: (§2)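 Recombinant human MAO-A or MAO-B from baculovirus-infected BTI insect cells; test compound at […], in triplicate in vitro; activity measured by luminescent method (Valley et al.); percent inhibition given as mean ± SD, n = 3.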

[2] = biological target: T2, MAO-B (amine oxidase [flavin-containing] B) (Homo sapiens, UniProt P27338); assay: Inhibition of human recombinant MAOB expressed in baculovirus-infected BTI insect cells at 10 uM after 1 hr by MAO-GLO two-step bioluminescence assay; in short: as §2
T2 sequence (P27338 whole entry): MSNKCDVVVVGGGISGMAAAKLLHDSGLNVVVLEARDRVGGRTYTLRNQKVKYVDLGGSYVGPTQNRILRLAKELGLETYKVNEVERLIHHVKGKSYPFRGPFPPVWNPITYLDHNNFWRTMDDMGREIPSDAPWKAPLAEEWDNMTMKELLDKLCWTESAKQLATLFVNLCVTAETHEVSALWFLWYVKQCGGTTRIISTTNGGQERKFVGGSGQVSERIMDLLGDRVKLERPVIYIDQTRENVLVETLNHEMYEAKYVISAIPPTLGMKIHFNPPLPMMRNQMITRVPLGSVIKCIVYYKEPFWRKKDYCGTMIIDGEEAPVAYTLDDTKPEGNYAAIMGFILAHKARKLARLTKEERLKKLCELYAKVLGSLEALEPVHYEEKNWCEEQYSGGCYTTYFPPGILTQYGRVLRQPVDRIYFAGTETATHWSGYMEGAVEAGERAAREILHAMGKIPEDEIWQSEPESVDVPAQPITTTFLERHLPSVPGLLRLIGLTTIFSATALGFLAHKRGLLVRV

[3] = biological target: Indoleamine 2,3-dioxygenase 1 (Homo sapiens) (UniProt P14902); assay: Inhibition of human IDO using L-tryptophan as substrate at 25 uM by colorimetric method
Chain of Indoleamine 2,3-dioxygenase 1 (Homo sapiens) (P14902 whole entry, looked up): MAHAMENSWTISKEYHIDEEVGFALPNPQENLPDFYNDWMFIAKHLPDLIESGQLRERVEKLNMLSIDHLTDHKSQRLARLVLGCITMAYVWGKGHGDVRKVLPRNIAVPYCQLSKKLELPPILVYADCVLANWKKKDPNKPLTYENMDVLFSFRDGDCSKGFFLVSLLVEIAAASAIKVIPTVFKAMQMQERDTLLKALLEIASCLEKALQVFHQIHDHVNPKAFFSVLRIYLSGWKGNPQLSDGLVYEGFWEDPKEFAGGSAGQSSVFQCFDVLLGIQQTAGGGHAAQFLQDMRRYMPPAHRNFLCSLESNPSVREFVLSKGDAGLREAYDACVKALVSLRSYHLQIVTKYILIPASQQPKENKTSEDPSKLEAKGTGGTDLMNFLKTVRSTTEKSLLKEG
In short: (§3)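 Human IDO activity read colourimetrically, rmTDO activity read fluorometrically; compounds tested in vitro at […]; percent inhibition as mean ± SD, n = 3.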

[4] = biological target: T3, Tryptophan 2,3-dioxygenase (Ralstonia metallidurans (strain CH34 / ATCC 43123 / DSM 2839)) (UniProt Q1LK00); assay: Inhibition of Ralstonia metallidurans TDO using L-tryptophan as substrate at 25 uM by fluorimetric method; conditions: Cupriavidus metallidurans; in short: as §3
T3 sequence (whole entry): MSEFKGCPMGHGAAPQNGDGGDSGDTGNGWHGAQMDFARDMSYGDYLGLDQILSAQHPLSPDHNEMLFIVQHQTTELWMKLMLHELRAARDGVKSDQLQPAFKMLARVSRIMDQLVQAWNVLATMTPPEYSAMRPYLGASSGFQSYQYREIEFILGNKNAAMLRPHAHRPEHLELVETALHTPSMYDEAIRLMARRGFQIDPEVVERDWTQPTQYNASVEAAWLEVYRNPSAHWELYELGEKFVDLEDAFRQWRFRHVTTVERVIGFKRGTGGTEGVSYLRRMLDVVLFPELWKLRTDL

[5] = biological target: T4, Amine oxidase [flavin-containing] B (Homo sapiens, UniProt P27338); assay: Inhibition of human recombinant MAOB expressed in baculovirus-infected BTI insect cells by Lineweaver-Burk plot analysis
T4 sequence (P27338 whole entry): T2 sequence (P27338 whole entry)

[6] = biological target: T4, Amine oxidase [flavin-containing] B; assay: Inhibition of human recombinant MAOB expressed in baculovirus-infected BTI insect cells after 1 hr by Cheng-Prusoff equation analysis
[7] = biological target: T5, Amine oxidase [flavin-containing] A (Homo sapiens, UniProt P21397); assay: as §1; conditions: 1 h, 10 µM; in short: as §2
T5 sequence (P21397 whole entry): T1 sequence (P21397 whole entry)

Row | SMILES | inhibition at 1 h, 10 µM [1] | inhibition at 1 h, 10 µM [2] | inhibition [3] | inhibition [4] | Ki [5] | Ki [6] | inhibition (INH) [7]
1 | O=C1c2ccc(OCCCC(F)(F)F)cc2-c2nnc(-c3cccc(C(F)(F)F)c3)cc21 |  | 57% | inactive | 20% |  |  | Not Active
2 | O=C1c2ccc(OCc3ccccc3)cc2-c2nnc(-c3cccc(C(F)(F)F)c3)cc21 | 10% | 7% | 17% | inactive |  |  | 
3 | COc1ccc2c(c1)-c1nnc(-c3cccc(C(F)(F)F)c3)cc1C2=O |  | 36% | inactive | 18% |  |  | Not Active

The remaining lines, values ahead:

Row | inhibition at 1 h, 10 µM [1] | inhibition at 1 h, 10 µM [2] | inhibition [3] | inhibition [4] | Ki [5] | Ki [6] | inhibition (INH) [7] | SMILES
4 | 15% | 93% | 25% | 19% | 0.11 µM | 0.16 µM |  | Cc1cc2c(nn1)-c1cc(OCc3cccc(Cl)c3)ccc1C2=O
5 |  | 92% | 19% | 31% |  |  | Not Active | Cc1cc2c(nn1)-c1cc(OCCCC(F)(F)F)ccc1C2=O
6 | 17% | 90% | 14% | 66% |  | 0.48 µM |  | Cc1cccc(COc2ccc3c(c2)-c2nnc(C)cc2C3=O)c1
